Measurements: ChEMBL document CHEMBL4431330, “3-Arylpropionylhydroxamic acid derivatives as Helicobacter pylori urease inhibitors: Synthesis, molecular docking and biological evaluation” (Bioorg Med Chem, 2016)
Active and inactive are the calls of the source. The rule behind the calls is not given here.

Columns and labels:
[1] = biological target: T1, Urease subunit alpha/Urease subunit beta (Helicobacter pylori (strain ATCC 700392 / 26695) (Campylobacterpylori), UniProt P69996); assay: Inhibition of Helicobacter pylori urease using urea as substrate assessed as ammonia production after 50 mins by indophenol method; type: protein-complex assay
Summary of the method: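 Urease prepared from H. pylori grown 24 h at 37 °C in Brucella broth with 10% heat-inactivated horse serum under microaerobic conditions. Cells washed in PBS pH 7.4, sonicated with protease inhibitors, desalted on Sephadex G-25, stored in glycerol at 4 °C. Enzyme (10 U) pre-incubated with compound 50 min at 37 °C. Ammonia read by absorbance (indophenol method).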

[2] = biological target: T2, Urease subunit alpha/Urease subunit beta (Helicobacter pylori (strain ATCC 700392 / 26695) (Campylobacterpylori)) (UniProt P69996+P14916); assay: Mixed inhibition of Helicobacter pylori urease assessed as dissociation of enzyme-urea-inhibitor complex by non-linear fitting analysis
[3] = Protein binding in rabbit plasma after 20 mins by ultra-filtration method; type: ADME, cell-free, Oryctolagus cuniculus; settings: read-out: PPB (converted)
Summary of the method: (§1)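 Ultrafiltration, in triplicate. Compound was incubated with human plasma or freshly collected rabbit plasma for 20 min at 37 °C. Samples were then centrifuged through filter devices at 5000 r/min for 15 min at 37 °C. Initial plasma and ultrafiltrate were diluted 8-fold and read by UV-vis. Nonspecific membrane binding was corrected using PBS spiked at the same concentration. % bound = (1 − Cf/(C0(1−NBS)))×100.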

[4] = biological target: T1, Urease subunit alpha/Urease subunit beta; assay: Inhibition of Helicobacter pylori urease using urea as substrate assessed as inhibition constant for enzyme-inhibitor complex by non-linear fitting analysis; type: protein-complex assay
Summary of the method: (§2)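 Urease came from H. pylori grown 24 h at 37 °C in Brucella broth with 10% heat-inactivated horse serum under microaerobic conditions. Washed cells were sonicated with protease inhibitors, desalted on Sephadex G-25, and stored in glycerol. Ammonia production rate (indophenol) was measured across urea gradients below 4 mM at each inhibitor level. V–[S] curves were fitted nonlinearly. Fitted constants b and c were plotted linearly against [I], and Ki and Ki′ were taken from the X-axis intercepts.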

[5] = biological target: T1, Urease subunit alpha/Urease subunit beta; assay: Inhibition of Helicobacter pylori urease using urea as substrate assessed as inhibition constant for enzyme-urea-inhibitor complex by non-linear fitting analysis; type: protein-complex assay; summary of the method: as §2
[6] = Protein binding in human plasma after 20 mins by ultra-filtration method; type: ADME, cell-free; settings: read-out: PPB (converted); summary of the method: as §1
[7] = biological target: T2, Urease subunit alpha/Urease subunit beta (Helicobacter pylori (strain ATCC 700392 / 26695) (Campylobacterpylori)); assay: Potency index, ratio of acetohydroxamic acid IC50 to compound IC50 for Helicobacter pylori urease; type: protein-complex assay
Summary of the method: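 Ratio of the acetohydroxamic acid IC50 to the compound IC50. […] Ammonia formed from urea was then read by the Weatherburn indophenol method.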

[8] = biological target: T1, Urease subunit alpha/Urease subunit beta; assay: Substrate inhibition of Helicobacter pylori urease in presence of >4 mM urea by indophenol method; type: protein-complex assay
Summary of the method: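 No inhibitor. H. pylori urease velocity (indophenol ammonia read-out) was measured against a range of urea concentrations. Km and the substrate-inhibition constant Ksi were obtained by nonlinear least-squares fitting of V = Vmax[S]/(Km + [S] + [S]²/Ksi).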

T1 sequence (P69996 whole entry): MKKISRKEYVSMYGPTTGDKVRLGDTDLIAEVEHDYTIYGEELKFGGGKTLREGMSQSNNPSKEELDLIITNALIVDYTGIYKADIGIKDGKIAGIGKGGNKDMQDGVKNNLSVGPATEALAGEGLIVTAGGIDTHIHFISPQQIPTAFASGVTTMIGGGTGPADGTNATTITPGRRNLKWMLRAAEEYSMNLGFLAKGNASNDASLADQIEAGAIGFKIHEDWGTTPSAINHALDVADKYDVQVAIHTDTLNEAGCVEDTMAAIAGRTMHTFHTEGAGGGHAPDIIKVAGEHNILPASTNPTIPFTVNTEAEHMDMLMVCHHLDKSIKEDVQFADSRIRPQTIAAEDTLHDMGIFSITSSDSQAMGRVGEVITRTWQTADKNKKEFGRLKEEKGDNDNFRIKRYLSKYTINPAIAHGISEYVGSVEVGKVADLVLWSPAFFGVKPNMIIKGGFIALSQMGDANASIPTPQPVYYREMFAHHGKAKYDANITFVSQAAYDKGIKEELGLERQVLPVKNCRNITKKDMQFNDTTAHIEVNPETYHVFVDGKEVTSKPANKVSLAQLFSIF
T1 sequence (P14916 whole entry, further chain): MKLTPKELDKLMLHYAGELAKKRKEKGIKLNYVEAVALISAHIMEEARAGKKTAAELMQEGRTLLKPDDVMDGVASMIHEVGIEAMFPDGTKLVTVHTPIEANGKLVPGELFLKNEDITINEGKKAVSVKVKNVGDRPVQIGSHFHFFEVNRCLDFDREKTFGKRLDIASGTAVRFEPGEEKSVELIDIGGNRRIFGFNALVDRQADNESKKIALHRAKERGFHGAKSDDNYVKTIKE
T2 sequence (P14916 whole entry, looked up): as the sequence (P14916 whole entry, further chain) above
T2 sequence (P69996 whole entry, looked up): as the sequence (P69996 whole entry) above

Row | Structure (SMILES) | IC50 [1] | also measured
1 | CN(O)C(=O)CC(O)c1ccc(OCc2ccccc2)c(OCc2ccccc2)c1 (stereo not drawn) | 376 µM | –
2 | CN(O)C(=O)CC(O)c1c(Cl)cccc1Cl (stereo not drawn) | 77.9 µM | –
3 | O=C(CC(O)c1cc(Cl)ccc1OCc1ccccc1)NO (stereo not drawn) | 0.15 µM | inhibition [2]: Active; fraction unbound at 20 min [3]: 0.562; Ki [4]: 0.404 µM; Ki [5]: 0.373 µM; fraction unbound at 20 min [6]: 0.626; Ratio IC50 [7]: > 20
4 | CN(O)C(=O)CC(O)c1cccc(Br)c1 (stereo not drawn) | 78.2 µM | –
5 | CN(O)C(=O)CC(O)c1ccc(Cl)cc1 (stereo not drawn) | 87.4 µM | –
6 | O=C(CC(O)c1ccc(Cl)cc1Cl)NO (stereo not drawn) | 13.4 µM | –
7 | COc1ccc(C(O)CC(=O)N(C)O)cc1 (stereo not drawn) | 328 µM | –
8 | CN(O)C(=O)CC(O)c1ccc(F)cc1 (stereo not drawn) | 77.2 µM | –
9 | CN(O)C(=O)CC(O)c1ccccc1Cl (stereo not drawn) | 56.6 µM | –
10 | CN(O)C(=O)CC(O)c1ccc(N(C)C)cc1 (stereo not drawn) | 287 µM | –
11 | CN(O)C(=O)CC(O)c1cccc(Cl)c1Cl (stereo not drawn) | 95.8 µM | –
12 | O=C(CC(O)c1cc(Cl)ccc1O)NO (stereo not drawn) | 1.1 µM | inhibition [2]: Active; fraction unbound at 20 min [3]: 0.548; Ki [4]: 4.79 µM; Ki [5]: 1.21 µM; fraction unbound at 20 min [6]: 0.472; Ratio IC50 [7]: > 20
13 | CN(O)C(=O)CC(O)c1ccc(OCc2ccccc2)cc1 (stereo not drawn) | 198 µM | –
14 | COc1cc(C(O)CC(=O)N(C)O)ccc1OCc1ccccc1 (stereo not drawn) | 258 µM | –
15 | CN(O)C(=O)CC(O)c1cc(Cl)ccc1O (stereo not drawn) | 30.5 µM | –
16 | COc1ccc(C(O)CC(=O)N(C)O)cc1OC (stereo not drawn) | 405 µM | –
17 | CN(O)C(=O)CC(O)c1cc(Cl)ccc1OCc1ccccc1 (stereo not drawn) | 26.2 µM | –
18 | CN(O)C(=O)CC(O)c1ccc(Br)cc1 (stereo not drawn) | 97.6 µM | –
19 | CN(O)C(=O)CC(O)c1cccc(F)c1 (stereo not drawn) | 71.2 µM | –
20 | NC(N)=O [UREA] | – | Ki [8]: 6470 µM
21 | CC(=O)NO [ACETOHYDROXAMIC ACID] | 23.8 µM | –
22 | COc1cccc(C(O)CC(=O)N(C)O)c1 (stereo not drawn) | 89.2 µM | –
23 | CN(O)C(=O)CC(O)c1cccc(Cl)c1 (stereo not drawn) | 48 µM | –
24 | CN(O)C(=O)CC(O)c1ccc(Cl)cc1Cl (stereo not drawn) | 367 µM | –
25 | CN(O)C(=O)CC(O)c1ccc(Cl)c(Cl)c1 (stereo not drawn) | 90.4 µM | –
26 | COc1ccccc1C(O)CC(=O)N(C)O (stereo not drawn) | 84 µM | –
